“Also recorded” adds a separate entry of the source. No end group written: not given here.
What was measured:
MCF10CA1a tumors [1] = test: TUNEL staining of treated tumors; format: in vivo, human tumor cells in BALB/c nude mice; conditions: treated tumors after three weeks
MMTV-PyMT tumors = test: tumor homing in MMTV-PyMT model; format: in vivo, mouse; conditions: MMTV-PyMT transgenic breast cancer mice
[2] = tested on: MCF10CA1a orthotopic tumor xenografts; test: anti-tumor efficacy, MCF10CA1a breast cancer model; format: in vivo, human tumor cells in BALB/c nude mice; conditions: for reduction of tumor volume versus PBS: i.v. every other day for 3 weeks, 7.5 mg of iron/kg, at three weeks
MCF10CA1a tumors [3] = test: tumor homing of homing peptide-D[KLAKLAK]2-NWs, MCF10CA1a; format: in vivo, human tumor cells in BALB/c nude mice; conditions: for tumor homing and penetration of chimeric peptide-NWs: confocal microscopy
[4] = tested on: 4T1 mouse breast cancer tumors; test: tumor homing in 4T1 model; format: in vivo; conditions: 4T1 breast tumor model
Outline: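 4T1 cells were maintained in DMEM with 10% FBS and 1% Glutamine-Pen-Strep at 37°C/5% CO2. 1 × 10^6 cells were implanted subcutaneously in the flanks of 4-week-old BALB/c mice. Peptide-coated NWs were assessed for homing to tumor vasculature and extravascular tumor tissue.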

[5] = tested on: tumor blood vessels (CD31); test: CD31 blood vessel count in treated tumors; format: in vivo; conditions: n = 3 mice per group; for average blood vessel count: CD31, 10 random fields at 20×
Outline: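 Residual MCF10CA1a orthotopic tumors came from nude mice given peptide-coated NWs i.v. every other day for 3 weeks (7.5mg iron/kg), with a PBS control. Sections were stained with anti-CD31 and imaged by confocal microscopy. Vessels per field were counted, and groups were compared by one-way ANOVA with Tukey's post hoc test.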

[6] = tested on: tumor vessels of treated MCF10CA1a tumors; test: NW homing to residual treated tumors; format: in vivo, mice; conditions: for NW-positive tumor vessels: treated tumors after three weeks, five hours after last injection, n = 3/group
Outline: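 MCF10CA1a tumor mice were treated for three weeks with FAM-labeled peptide-NWs. Five hours after the last injection, mice were perfused through the heart with PBS and tissues collected. Tumor sections were stained with anti-CD31 and DAPI and examined by confocal microscopy. Percentage of NW-positive vessels was scored in 10 random areas per section, n = 3/group, mean ±SD.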

[7] = tested on: MCF10CA1a cultured tumor cells; test: cell death and caspase-3 activation in cultured tumor cells; format: cell-based, human; conditions: Figure S8
[8] = mouse, in vivo
MCF10CA1a tumors [9] = test: histology; format: in vivo, human tumor cells in BALB/c nude mice; conditions: end of 3-week treatment, H&E
Outline: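 Orthotopic MCF10CA1a xenografts in BALB/c nude mice were treated i.v. with peptide-coated NWs every other day for 3 weeks at 7.5mg iron/kg. At the end of treatment, residual tumors were sectioned and stained with hematoxylin and eosin.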

NRP-1 = test: peptide binding to NRP-1 before and after uPA treatment; conditions: control peptide with active CendR motif, with and without uPA
tumors = conditions: cited from earlier work
MCF10CA1a tumors [10] = conditions: cited from earlier work
glioblastomas = conditions: mice, cited from earlier work
[11] = tested on: tumor-associated macrophages/myeloid cells; conditions: ref Laakkonen et al., 2004; Fogal et al., 2008; cited from earlier work
p32 [12] = biological target: T1, p32 (Homo sapiens, UniProt Q07021); conditions: LyP-1 linearized; no reference given; cited from earlier work
T1 sequence (Q07021 74-282): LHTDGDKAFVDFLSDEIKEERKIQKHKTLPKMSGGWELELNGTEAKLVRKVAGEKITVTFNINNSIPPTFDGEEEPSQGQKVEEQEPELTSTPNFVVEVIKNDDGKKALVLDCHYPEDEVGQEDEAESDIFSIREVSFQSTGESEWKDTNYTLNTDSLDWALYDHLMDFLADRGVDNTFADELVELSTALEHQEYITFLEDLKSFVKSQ

tumor macrophages = conditions: LyP-1 alone, without drug, tumor macrophages in particular; cited from earlier work
p32 [13] = biological target: T1, p32; test: fluorescence anisotropy; format: binding
LinTT1 = biological target: T2, LinTT1 (also: FAM-labeled); test: fluorescence anisotropy
T2 chain: AKRGARSTA

Molecule: LinTT1-D[KLAKLAK]2 [LinTT1-D[KLAKLAK]2-NWs]
- apoptosis by TUNEL staining (MCF10CA1a tumors [1]): apoptosis in the LinTT1D[KLAKLAK]2-NW tumor rims, where it co-localized with the NWs
- tumor homing, MMTV-PyMT (MMTV-PyMT tumors): efficiently homed to the vasculature of the 4T1 and MMTV-PyMT tumors, accumulating also in extravascular tumor tissue
- anti-tumor activity ([2]; 3 weeks, 7.5 mg of iron/kg i.v. every other day): essentially no tumor growth; also recorded: more effective than the previous NPs
- reduction of tumor volume versus PBS [2]: about 90%
- mice in which tumor seemed to have disappeared ([2]; one of two experiments, 3 weeks): four out of 6 mice
- tumors regressed ([2]; proportion of tumors, LinTT1D(KLAKLAK)2-NW group): 10/14
- tumor homing and penetration of chimeric peptide-NWs (MCF10CA1a tumors [3]): highly effective in extravasating and penetrating tumor parenchyma; also recorded: superior to other chimeric peptide-NWs; also recorded: partially co-localize with tumor blood vessels (CD31), but most of the NWs are outside the blood vessels in the extravascular tumor tissue
- tumor accumulation relative to CGKRK-D[KLAKLAK]2-NWs (MCF10CA1a tumors [3]; quantified NW fluorescence): over 7 fold
- tumor homing, 4T1 [4]: efficiently homed to the vasculature of the 4T1 and MMTV-PyMT tumors, accumulating also in extravascular tumor tissue
- average blood vessel count [5]: marked reduction of blood vessels
- reduction of blood vessels versus PBS control ([5]; CD31, after treatment): more than 6 fold
- NW-positive tumor vessels [6]: Approximately 68%
- accumulation in treated tumors ([6]; tumors treated with LinTT1D(KLAKLAK)2-NWs for 3 weeks): no apparent decline in accumulation
- cell death and caspase-3 activation [7]: cell death accompanied by activation of caspase-3
- toxicity [8]: no significant toxicity
- necrosis and apoptotic nuclei in residual tumors (MCF10CA1a tumors [9]): extensive necrosis and a thin rim of tumor tissue around the necrotic core that contained many apparently apoptotic nuclei

Molecule: CGRKR(NH2)-D[KLAKLAK]2 [CGRKR(NH2)-D[KLAKLAK]2-NWs]
- tumor homing and penetration of chimeric peptide-NWs (MCF10CA1a tumors [3]): primarily localized with tumor blood vessels similar to LyP1

Molecule: RPARPAR
- binding to NRP-1 regardless of uPA (NRP-1): bound only to NRP-1 regardless of uPA treatment

Molecule: CGKRK
- tumor homing and penetration of free peptide (tumors; CGKRK (no reference at the statement)): does not extravasate and penetrate beyond tumor vessels

Molecule: CGKRK-D[KLAKLAK]2 [CGKRK-D[KLAKLAK]2-NWs, reference compound]
- reduction of tumor volume versus PBS [2]: about 50%
- average blood vessel count [5]: almost similar to LinTT1NW
- tumor homing of CGKRK-D[KLAKLAK]2-NWs (as shown previously) (MCF10CA1a tumors [10]): accumulated in tumor blood vessels, without penetrating into extravascular tumor tissue
- lifespan in glioblastoma (glioblastomas; more aggressive glioblastoma model): a substantial prolongation of the lifespan of the mice
- tumor growth in glioblastoma (glioblastomas; one glioblastoma model): the growth of tumors was essentially completely suppressed
- NW-positive tumor vessels [6]: 20%

Molecule: CGNKRTRGC [LyP-1]
- overlap with tumor-associated macrophages/myeloid cells [11]: substantial overlap with tumor-associated macrophages/myeloid cells in tumor tissue
- p32-binding activity (p32 [12]): no detectable p32-binding activity
- tumor homing and penetration of LyP-1 (tumors): capable of penetrating into tumors and accumulates in the extravascular tumor tissue
- apoptosis in cells that take up the peptide (tumor macrophages): causes apoptosis in the cells that take up the peptide most avidly, tumor macrophages in particular

Molecule: CGKRKRA-D[KLAKLAK]2 [CGKRKRA-D[KLAKLAK]2-NWs]
- tumor homing and penetration of chimeric peptide-NWs (MCF10CA1a tumors [3]): primarily localized with tumor blood vessels similar to LyP1

Molecule: AKRGARSTA [LinTT1]
- Kd (p32 [13]): 8.7 µM

B1: p32 (gC1qR/HABP) (protein)
chain: LHTDGDKAFVDFLSDEIKEERKIQKHKTLPKMSGGWELELNGTEAKLVRKVAGEKITVTFNINNSIPPTFDGEEEPSQGQKVEEQEPELTSTPNFVVEVIKNDDGKKALVLDCHYPEDEVGQEDEAESDIFSIREVSFQSTGESEWKDTNYTLNTDSLDWALYDHLMDFLADRGVDNTFADELVELSTALEHQEYITFLEDLKSFVKSQ
- Kd (LinTT1): 8.7 µM

Reference: publication PMC5819594 (Nano letters, 2017)
